Laboratory results from ChEMBL document CHEMBL3608250, “Fragment-Based Discovery of Potent and Selective DDR1/2 Inhibitors” (ACS Med Chem Lett, 2015).
Residue numbers refer to the chain shown, from its start. Calls of active or inactive are those of the source. The rule behind the calls is not given here.

Tests used:
[1] = target: T1, Discoidin domain-containing receptor 2 (Homo sapiens, UniProt Q16832); assay: Inhibition of DDR2 (unknown origin) after 1 hr by time resolved fluorescence method
T1 sequence (Q16832 whole entry): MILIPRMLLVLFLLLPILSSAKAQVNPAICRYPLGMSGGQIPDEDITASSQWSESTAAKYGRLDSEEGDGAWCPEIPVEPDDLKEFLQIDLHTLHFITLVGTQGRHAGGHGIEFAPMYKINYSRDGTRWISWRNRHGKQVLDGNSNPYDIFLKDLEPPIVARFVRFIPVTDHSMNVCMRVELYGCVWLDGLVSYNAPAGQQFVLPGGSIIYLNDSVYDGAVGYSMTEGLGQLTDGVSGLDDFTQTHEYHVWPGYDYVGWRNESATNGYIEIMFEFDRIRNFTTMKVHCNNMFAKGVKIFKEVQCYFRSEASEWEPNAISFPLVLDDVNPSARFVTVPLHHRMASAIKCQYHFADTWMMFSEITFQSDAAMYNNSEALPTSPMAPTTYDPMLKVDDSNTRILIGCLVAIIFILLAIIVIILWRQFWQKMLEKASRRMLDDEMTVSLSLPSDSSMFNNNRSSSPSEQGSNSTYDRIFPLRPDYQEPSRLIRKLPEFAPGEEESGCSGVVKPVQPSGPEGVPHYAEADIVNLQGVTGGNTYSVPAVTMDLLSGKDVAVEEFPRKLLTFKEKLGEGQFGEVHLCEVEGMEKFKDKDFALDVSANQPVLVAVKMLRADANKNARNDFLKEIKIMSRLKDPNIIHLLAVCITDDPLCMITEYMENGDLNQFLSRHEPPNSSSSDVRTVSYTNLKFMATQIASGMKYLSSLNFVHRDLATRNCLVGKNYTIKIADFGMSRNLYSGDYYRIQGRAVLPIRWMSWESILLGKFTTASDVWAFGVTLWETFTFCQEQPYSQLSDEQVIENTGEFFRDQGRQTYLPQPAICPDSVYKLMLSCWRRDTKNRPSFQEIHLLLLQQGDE

[2] = target: T2, Epithelial discoidin domain-containing receptor 1 (Homo sapiens, UniProt Q08345); assay: Inhibition of DDR1 (unknown origin) at 0.005 uM after 1 hr by time resolved fluorescence method
T2 sequence (Q08345 whole entry, the tested form may be a part): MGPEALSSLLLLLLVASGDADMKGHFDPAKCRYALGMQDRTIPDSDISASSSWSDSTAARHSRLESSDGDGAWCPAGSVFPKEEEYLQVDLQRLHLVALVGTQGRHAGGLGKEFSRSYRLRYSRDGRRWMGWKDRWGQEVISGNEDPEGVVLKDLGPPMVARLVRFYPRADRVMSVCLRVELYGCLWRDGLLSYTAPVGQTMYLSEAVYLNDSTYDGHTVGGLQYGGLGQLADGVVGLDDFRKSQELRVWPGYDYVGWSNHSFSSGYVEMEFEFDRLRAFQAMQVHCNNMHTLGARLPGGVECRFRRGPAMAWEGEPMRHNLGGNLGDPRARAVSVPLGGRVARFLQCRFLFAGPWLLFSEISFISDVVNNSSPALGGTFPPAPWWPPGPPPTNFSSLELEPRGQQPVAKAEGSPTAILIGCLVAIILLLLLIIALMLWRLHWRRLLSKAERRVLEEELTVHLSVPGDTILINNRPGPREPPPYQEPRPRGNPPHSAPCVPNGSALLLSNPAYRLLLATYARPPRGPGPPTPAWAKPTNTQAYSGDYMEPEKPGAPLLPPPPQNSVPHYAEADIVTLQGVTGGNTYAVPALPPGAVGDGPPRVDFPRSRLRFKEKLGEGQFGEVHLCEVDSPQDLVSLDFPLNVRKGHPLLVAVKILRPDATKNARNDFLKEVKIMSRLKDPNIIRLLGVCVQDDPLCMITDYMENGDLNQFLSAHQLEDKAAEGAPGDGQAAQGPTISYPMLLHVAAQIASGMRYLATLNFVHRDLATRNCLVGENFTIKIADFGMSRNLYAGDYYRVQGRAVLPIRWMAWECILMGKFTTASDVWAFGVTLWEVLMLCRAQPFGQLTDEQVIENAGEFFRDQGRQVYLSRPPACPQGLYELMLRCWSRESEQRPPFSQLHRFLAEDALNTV

[3] = target: Proto-oncogene tyrosine-protein kinase Src (Homo sapiens) (UniProt P12931); assay: Inhibition of c-Src (unknown origin) using biotinylated HER2 peptide as substrate at 10 uM by time resolved fluorescence method
Proto-oncogene tyrosine-protein kinase Src (Homo sapiens), sequence (P12931 2-536 limits assumed): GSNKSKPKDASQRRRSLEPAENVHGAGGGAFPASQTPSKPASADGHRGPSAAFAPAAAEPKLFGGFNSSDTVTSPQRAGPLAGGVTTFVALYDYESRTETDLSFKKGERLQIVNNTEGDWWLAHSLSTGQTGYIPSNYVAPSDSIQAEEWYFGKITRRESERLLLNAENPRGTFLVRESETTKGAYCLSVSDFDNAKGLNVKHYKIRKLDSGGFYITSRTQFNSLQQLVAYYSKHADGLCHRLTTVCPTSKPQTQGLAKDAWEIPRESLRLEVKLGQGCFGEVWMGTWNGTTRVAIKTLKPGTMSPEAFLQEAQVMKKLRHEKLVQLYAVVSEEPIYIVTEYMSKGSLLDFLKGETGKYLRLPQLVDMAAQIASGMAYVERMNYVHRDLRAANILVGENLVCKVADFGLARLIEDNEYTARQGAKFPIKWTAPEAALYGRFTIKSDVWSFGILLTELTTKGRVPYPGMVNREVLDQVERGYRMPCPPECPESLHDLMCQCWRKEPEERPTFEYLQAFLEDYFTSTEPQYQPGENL

[4] = target: T3, Mast/stem cell growth factor receptor Kit (Homo sapiens, UniProt P10721); assay: Inhibition of c-Kit (unknown origin) using biotinylated HER2 peptide as substrate by time resolved fluorescence method
T3 sequence (P10721 whole entry): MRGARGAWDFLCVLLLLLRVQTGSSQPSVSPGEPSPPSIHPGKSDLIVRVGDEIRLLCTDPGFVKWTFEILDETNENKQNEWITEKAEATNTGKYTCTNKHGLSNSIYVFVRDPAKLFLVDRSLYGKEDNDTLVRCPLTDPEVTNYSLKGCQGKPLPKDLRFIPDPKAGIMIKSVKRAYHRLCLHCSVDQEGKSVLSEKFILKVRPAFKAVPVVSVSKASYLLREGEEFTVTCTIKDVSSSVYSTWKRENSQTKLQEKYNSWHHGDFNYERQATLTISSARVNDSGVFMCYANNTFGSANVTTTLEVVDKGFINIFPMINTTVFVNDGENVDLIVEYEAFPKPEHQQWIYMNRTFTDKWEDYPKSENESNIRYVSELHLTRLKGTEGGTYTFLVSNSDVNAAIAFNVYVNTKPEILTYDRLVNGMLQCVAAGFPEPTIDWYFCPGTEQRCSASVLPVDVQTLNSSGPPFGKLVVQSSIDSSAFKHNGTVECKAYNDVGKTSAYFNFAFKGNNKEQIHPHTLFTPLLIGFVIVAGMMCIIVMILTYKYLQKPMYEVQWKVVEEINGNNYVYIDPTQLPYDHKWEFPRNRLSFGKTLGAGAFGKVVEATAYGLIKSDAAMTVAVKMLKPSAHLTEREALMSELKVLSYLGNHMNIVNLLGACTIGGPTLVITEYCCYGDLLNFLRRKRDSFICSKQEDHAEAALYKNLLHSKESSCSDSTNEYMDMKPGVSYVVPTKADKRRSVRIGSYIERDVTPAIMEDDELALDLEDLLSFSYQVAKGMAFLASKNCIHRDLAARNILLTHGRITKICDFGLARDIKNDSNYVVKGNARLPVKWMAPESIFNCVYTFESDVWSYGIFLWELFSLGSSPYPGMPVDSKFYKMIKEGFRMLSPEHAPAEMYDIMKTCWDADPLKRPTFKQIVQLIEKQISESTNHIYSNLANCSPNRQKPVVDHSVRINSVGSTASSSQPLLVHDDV

[5] = Clearance in Balb/C mouse at 1 mg/kg, iv and 5 mg/kg, po; assay type: ADME, organism-based; settings: in vivo
[6] = Volume of distribution at steady state in Balb/C mouse at 1 mg/kg, iv and 5 mg/kg, po; assay type: ADME, organism-based; settings: in vivo, read-out: Vdss
[7] = Half life in Balb/C mouse at 1 mg/kg, iv and 5 mg/kg, po; assay type: ADME, organism-based; settings: in vivo
[8] = Oral bioavailability in Balb/C mouse at 5 mg/kg; assay type: ADME, organism-based; settings: in vivo
[9] = target: T2, Epithelial discoidin domain-containing receptor 1; assay: Inhibition of DDR1 (unknown origin) at 0.0015 uM after 1 hr by time resolved fluorescence method
[10] = target: T3, Mast/stem cell growth factor receptor Kit; assay: Inhibition of c-Kit (unknown origin) using biotinylated HER2 peptide as substrate at 3 uM by time resolved fluorescence method
[11] = Antiproliferative activity against human NCI-H2286 cells expressing DDR2 mutant after 72 hrs by alamar blue assay; assay type: functional, cell-based; settings: NCI-H2286, 72 h
[12] = Antiproliferative activity against human HCC366 cells expressing DDR2 mutant after 72 hrs by alamar blue assay; assay type: functional, cell-based; settings: HCC366, 72 h
[13] = target: T3, Mast/stem cell growth factor receptor Kit; settings: 0.003 uM
[14] = target: T2, Epithelial discoidin domain-containing receptor 1; assay: Inhibition of DDR1 (unknown origin) after 1 hr by time resolved fluorescence method
[15] = target: T4, Discoidin domain-containing receptor 2 (Homo sapiens) (UniProt Q16832); assay: Inhibition of DDR2 (unknown origin) at 100 uM after 1 hr by time resolved fluorescence method
T4 sequence (whole entry): T1 sequence (Q16832 whole entry)

[16] = target: T3, Mast/stem cell growth factor receptor Kit; assay: Inhibition of c-Kit (unknown origin) using biotinylated HER2 peptide as substrate at 10 uM by time resolved fluorescence method
[17] = target: Proto-oncogene tyrosine-protein kinase Src (Homo sapiens) (UniProt P12931); assay: Inhibition of c-Src (unknown origin) using biotinylated HER2 peptide as substrate at 3 uM by time resolved fluorescence method
[18] = target: T4, Discoidin domain-containing receptor 2 (Homo sapiens); assay: Inhibition of collagen I-induced DDR2 (unknown origin) phosphorylation expressed in HEK293 cells at 0.1 to 1 uM after 16 hrs by Western blotting; assay type: cell-based
In short: (§1)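 HEK293 cells stably transfected with either wild-type DDR2 or the I638F mutant, giving DDR2 overexpression. Cells were left unstimulated or stimulated with collagen I and treated with compound. DDR2 tyrosine phosphorylation (pY) was read out by immunoblot.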

[19] = test system: T5, Discoidin domain-containing receptor 2 (Homo sapiens), Q16832 [I638F]; assay: Inhibition of collagen I-induced DDR2 I638F mutant (unknown origin) phosphorylation expressed in HEK293 cells at 0.1 to 1 uM after 16 hrs by Western blotting; assay type: cell-based; in short: as §1
T5 sequence (whole entry): T1 sequence (Q16832 whole entry) with I638F

[20] = target: T1, Discoidin domain-containing receptor 2; assay: Inhibition of collagen I-induced DDR2 (unknown origin) phosphorylation expressed in HEK293 cells after 16 hrs by mesoscale discovery assay; assay type: cell-based
In short: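 HEK293 cells stably transfected to overexpress DDR2 (wild type or I638F mutant lines were generated), then stimulated with collagen I. Tyrosine-phosphorylated DDR2 was measured by MesoScale Discovery immunoassay and an EC50 was derived from the concentration–response.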

[21] = target: Proto-oncogene tyrosine-protein kinase Src (Homo sapiens) (UniProt P12931); assay: Inhibition of c-Src (unknown origin) using biotinylated HER2 peptide as substrate at 100 uM by time resolved fluorescence method

Compound `Cc1ccc([C@H](C)Nc2nc3cc(F)ccc3o2)cc1NC(=O)c1cnc2ccccn12` has an IC50 [1] of 6.1 nM, an inhibition [2] of 59% and an inhibition [3] of 52%. For the same compound, the IC50 [4] was 160 nM, the clearance [5] was 16.6 mL/min/kg and the Vd [6] was 1.9 L/kg. For the same compound, the half-life [7] was 1.8 h and the bioavailability [8] was 97%.

Work on `Cc1ccc([C@H](C)NC(=O)c2cccc(C(F)(F)F)c2)cc1NC(=O)c1cnc2ccccn12` yielded an IC50 [1] of 5.8 nM, an inhibition [9] of 44% and an inhibition [3] of 48%. It also gave an inhibition [10] of 49%, a clearance [5] of 2.99 mL/min/kg and a Vd [6] of 0.31 L/kg. For the same compound, the half-life [7] was 1.4 h and the bioavailability [8] was 55%.

With `Cc1nc(Nc2ncc(C(=O)Nc3c(C)cccc3Cl)s2)cc(N2CCN(CCO)CC2)n1` [DASATINIB] the inhibition [9] was 40%, the IC50 [11] was 32 nM and the IC50 [12] was 29 nM. It also gave an inhibition [13] of 90%.

`Cc1ccc(CNC(=O)Nc2ccccc2)cc1NC(=O)c1cnc2ccccn12` gave an IC50 [1] of 8.2 nM, an inhibition [3] of 54% and an IC50 [4] of 9.8 nM.

`Cc1ccc([C@H](C)NC(=O)Nc2ccccc2)cc1NC(=O)c1cnc2ccccn12` gave an IC50 [1] of 8.1 nM, an IC50 [14] of 6 nM and an inhibition [3] of 4%. For the same compound, the IC50 [4] was 310 nM.

With `Cc1ccc([C@H](C)NC(=O)Nc2cccc(F)c2)cc1NC(=O)c1cnc2ccccn12` the IC50 [1] was 4.5 nM, the inhibition [9] was 54% and the inhibition [3] was 22%. The IC50 [4] was 140 nM.

`O=C(NCc1cccnc1)Nc1ccccc1Cl` showed an inhibition [15] of 32% and an IC50 [14] of over 100000 nM.

With `Cc1ccc([C@@H](C)NC(=O)Nc2ccccc2)cc1NC(=O)c1cnc2ccccn12` the IC50 [1] was 1300 nM, the IC50 [14] was 1500 nM and the inhibition [16] was 47%.

Work on `Cc1ccc(CNC(=O)Nc2cccc(F)c2)cc1NC(=O)c1cnc2ccccn12` yielded an IC50 [1] of 3.3 nM, an inhibition [9] of 54% and an inhibition [17] of 40%. For the same compound, the IC50 [4] was 19 nM, the clearance [5] was 7.65 mL/min/kg and the Vd [6] was 0.42 L/kg. The half-life [7] was 0.83 h, the bioavailability [8] was 62% and the inhibition [18] was “Active”. The inhibition [19] was “Active”, the EC50 [20] was 8.7 nM and the IC50 [11] was over 10000 nM. For the same compound, the IC50 [12] was over 10000 nM.

For `CN1CCN(CCOc2cc(OC3CCOCC3)c3c(Nc4c(Cl)ccc5c4OCO5)ncnc3c2)CC1`, the inhibition [18] was “Active” and the inhibition [19] was “Active”.

Compound `O=C(NCc1cccc(NC(=O)c2cnc3ccccn23)c1)Nc1ccccc1` has an IC50 [1] of 280 nM, an IC50 [14] of 150 nM and an inhibition [21] of 63%. The IC50 [4] was 180 nM.

In the case of `Cc1cn(-c2cc(NC(=O)c3ccc(C)c(Nc4nccc(-c5cccnc5)n4)c3)cc(C(F)(F)F)c2)cn1` [NILOTINIB], the inhibition [18] is reported as “Active”, the inhibition [19] is reported as “Active” and the IC50 [11] is reported as 1800 nM.
